# Compound activity from PubChem BioAssay.
# FGF22 binding: binders of human FGF22 protein, primary screen, FGF22 synaptogenesis inhibitor project, biophysical, thermal shift, single point | Fibroblast growth factor 22 (Homo sapiens), Q9HCT0 | recombinant FGF22 thermal shift, SYPRO orange fluorescence; percent of sucrose octasulfate shift, DMSO zero | activity (Tm shift, normalised), % at 9.99 µM | 340,000 compounds, 1.5% hits | AID 651658, 2012;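 active = mean Tm shift, scaled 0 neutral to 100 positive control, at about 1.3% or above, every replicate too, limit read from the data; inconclusive = no clear call, values can overlap the other calls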
# Target sequence (Q9HCT0 whole entry, looked up): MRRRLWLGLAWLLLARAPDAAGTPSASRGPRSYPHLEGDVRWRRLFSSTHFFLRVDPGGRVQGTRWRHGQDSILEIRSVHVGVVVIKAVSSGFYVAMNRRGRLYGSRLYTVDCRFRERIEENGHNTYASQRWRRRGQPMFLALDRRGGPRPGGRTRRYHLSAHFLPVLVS
# S100A4 inh HTS: inhibitors of S100A4-myosin IIA peptide binding, primary screen, biochemical, fluorescence polarization, TAMRA-MyoIIA peptide; Protein S100-A4 (Homo sapiens), P26447; inhibition, % at 10.7 µM; 360,000 compounds, 0.14% hits; AID 652163, 2013;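 active = mean inhibition of at least 70% across replicates, with every replicate also reaching that level; inconclusive = mean inhibition reaches 70% but some replicates fall short; inactive = mean inhibition below 70%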
# Target sequence (P26447 whole entry, looked up): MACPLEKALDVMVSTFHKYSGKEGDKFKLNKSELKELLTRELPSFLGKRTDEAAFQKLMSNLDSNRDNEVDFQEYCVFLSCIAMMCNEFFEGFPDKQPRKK
#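 Test system – S100A4 monomer (human) · Compound – single-point compound testing · Schedule – 5 min incubation before reading · Probe or stimulus – TAMRA-labelled myosin IIA heavy-chain peptide probe, 5 nM · Benchmarks – neutral control DMSO, positive control TFP · Medium – Calcium-containing HEPES buffer, pH 7.2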
# F508del corr: F508del CFTR correction, initial screen, CFBE line, single point | CFBE cells, YFP halide quenching; stimulated with forskolin plus potentiator P3; % fluorescence drop versus neutral controls | activity (quench increase), % at 7.58 µM | 350,000 compounds, 0.36% hits;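 active = mean added fluorescence quench of at least 8% versus neutral control, with both replicates also reaching 8%; inconclusive = only one of the mean or replicate conditions met; inactive = mean below 8% and not both replicates reaching 8%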;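 note: cells transiently co-express mutant CFTR-F508del with the halide-sensitive YFP; corrector assay measuring rescue of mutant channel to the surface after 24 h compound exposure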
# dFosB act: activators of delta FosB homodimer, primary screen, biochemical, fluorescence polarization, TAMRA-CDK5 oligo, single point. activation, % at 25 µM. purified delta FosB; percent of positive-control signal above neutral wells. 340,000 compounds, 0.99% hits. Protein FosB (Mus musculus), P13346. AID 493131, 2011;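 active = mean activation above about 17%, with every replicate also reaching it, limit read from the data, passing the limit was not always enough; inconclusive = only one of the two conditions met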
# Target sequence (P13346 whole entry, looked up): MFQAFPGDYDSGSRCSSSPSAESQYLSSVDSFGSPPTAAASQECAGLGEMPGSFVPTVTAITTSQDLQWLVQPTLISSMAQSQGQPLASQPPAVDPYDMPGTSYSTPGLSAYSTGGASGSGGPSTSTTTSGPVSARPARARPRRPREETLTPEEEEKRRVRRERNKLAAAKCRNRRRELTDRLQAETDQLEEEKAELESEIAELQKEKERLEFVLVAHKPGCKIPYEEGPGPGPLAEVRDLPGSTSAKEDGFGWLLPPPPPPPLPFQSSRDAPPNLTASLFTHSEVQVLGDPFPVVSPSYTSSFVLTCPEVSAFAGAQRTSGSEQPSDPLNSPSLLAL
# Numbers without * were called inactive; ? = inconclusive; . = no result shown. Only some compounds are listed: those with a hit (about 2.2% of all), similar ones and a draw of the others.
SMILES,FGF22 binding,S100A4 inh HTS,F508del corr,dFosB act
CN(CC(=O)O)Cc1oc(CO)cc(=O)c1O,43.6*,5.9,-1.3,7.1
CCOC(=O)c1ccc(S(=O)(=O)NNS(=O)(=O)c2ccc(C)cc2)cc1,-0.2,-2.4,4.7,-0.1
O=C(c1ccccn1)N1C[C@H]2[C@@H](c3ccccc31)[C@H](CO)N2C(=O)C1CCCCC1,-1.1,-2.0,3.1,.
CC1(C)Cc2c(c(-c3ccco3)nc3sc4c(NCCO)ncnc4c23)CO1,43.4*,3.0,-1.0,-37.9
C[C@H]1CN([C@@H](C)CO)C(=O)c2cccc(NC(=O)c3ccc(-c4nccs4)cc3)c2O[C@@H]1CN(C)S(=O)(=O)c1cn(C)cn1,-0.2,-14.5,-1.3,.
COc1ccc(NC(=O)Nc2ccc3c(c2)C(=O)N([C@@H](C)CO)C[C@H](C)[C@H](CN(C)C(=O)NC2CCCCC2)OCCCC[C@H](C)O3)cc1,0.4,2.1,-0.1,.
COc1ccc(C2c3[nH]c4ccccc4c3CCN2C(=O)c2cc3ncccn3n2)c(F)c1 (configuration not stated),43.0*,1.0,1.0,-2.2
Cc1cc(C(=O)CN2CCN(CC(=O)Nc3ccc(F)cc3)CC2)c(C)n1C1CC1,0.2,-4.3,22.6*,-11.0
C[C@H](CO)NC(=O)c1nc[nH]c1C(=O)N[C@@H](C)c1ccccc1,-0.1,0.1,-2.0,.
COCCN(C(=S)Nc1ccccc1C)C(C)c1ccco1 (configuration not stated),43.2*,0.4,-0.6,-3.1
COC(=O)Cn1cnc2sc3c(c2c1=O)CCCC3,42.9*,-1.5,0.2,1.0
Cc1ccc(-n2nnnc2SCC(=O)NC(=O)Nc2ccc3c(c2)OCCO3)cc1,0.1,2.5,0.3,?
COc1cc2c(c(Br)c1N)-c1cc(Br)c(N)cc1C2=O,-0.1,-14.8,8.5*,.
CC1N=C(SCC(=O)c2ccc(F)cc2)N2C(C)N=C(SCC(=O)c3ccc(F)cc3)N12 (configuration not stated),43.1*,-3.6,-1.5,.
COc1ccc2cc3c(N)nn(C(=O)c4ccc(F)cc4)c3nc2c1,-0.1,-3.2,-4.2,8.3
Cc1ccc(S(=O)(=O)NCCC(=O)Nc2ccc(Cl)c(Cl)c2)cc1C,46.6*,-1.9,3.0,-8.2
COc1ccc2c3c([nH]c2c1)[C@@H](CO)N(C(=O)C1CCCCC1)CC31CCN(C(=O)c2ccncc2)CC1,-0.1,-72.6,0.1,.
CO[C@H]1CN(C)C(=O)c2cc(NC(C)=O)ccc2OC[C@H](C)N(C(=O)c2ccncc2)C[C@H]1C,-0.7,1.5,8.4*,.
O=C(N/N=C/c1ccc(-c2cccc(C(F)(F)F)c2)o1)c1ccccc1Br,.,.,.,-1.2
CCCNC(=O)C[C@H]1CC[C@@H]2[C@@H](COc3ccc(NC(=O)Nc4cccc(C)c4)cc3C(=O)N2C)O1,0.0,?,0.1,.
COc1ccc(C(=O)Nc2nc3ccc(OC)cc3s2)cc1,0.2,-8.1,3.6,-12.9
CCCN(C)C[C@@H]1OCCCC[C@@H](C)Oc2ccc(NC(=O)NC(C)C)cc2C(=O)N([C@H](C)CO)C[C@@H]1C,0.5,-6.8,0.1,.
C=CCNC(=O)/C(C#N)=C/c1ccccc1Cl,43.3*,-2.6,1.3,-0.4
c1cc2c3c(cccc3c1)NC(c1ccc3c(c1)OCO3)N2,-0.2,-1.3,-2.3,36.3*
COc1ccc([C@H]2C[C@@H](O)[C@H](n3cc(COC(=O)c4ccccc4)nn3)CN2C(=O)c2cccs2)cc1,43.3*,1.2,1.3,.
SMILES,FGF22 binding,S100A4 inh HTS,F508del corr,dFosB act
CO[C@@H]1CN(C)C(=O)c2cc(NC(=O)Nc3c(C)noc3C)ccc2OC[C@@H](C)N(C)C[C@@H]1C,-0.1,5.4,9.6*,.
C[C@H]1CCCCO[C@@H](CN(C)C(=O)Nc2ccc3c(c2)OCO3)[C@@H](C)CN([C@@H](C)CO)C(=O)c2cc(NS(=O)(=O)c3cccs3)ccc2O1,0.0,-1.4,-0.4,.
CC(=O)Nc1ccc2nc(NC(=O)COc3ccccc3)sc2c1,-0.3,0.2,2.2,-1.4
Cc1cc(NC(=O)COc2cccc(C)c2C)no1,0.0,0.8,2.4,-9.0
COc1cc(C2Nc3cccc4cccc(c34)N2)ccc1O,-0.2,-1.5,-5.0,51.9*
CC(/C=C/c1ccco1)=N/NC(=O)OC(C)(C)C,0.1,-9.3,.,-17.9
CCO[C@@H]1OC(C(=O)N2CCCC2)=C[C@H](C2CCCCC2)[C@H]1CCCO,0.1,-68.6,1.6,.
CC(=O)N1CCCCN2[C@H](CO)[C@H](c3ccc(-c4cccc(C(=O)N(C)C)c4)cc3)[C@H]2C1,0.7,4.0,0.8,.
COc1ccccc1NC(=O)N1CCCCN2[C@H](C1)[C@@H](c1ccc(C#CC3CC3)cc1)[C@@H]2CO,.,81.2*,-4.2,.
CN(C)CCc1cc2c(c3c1ccc1ccccc13)OCO2,-0.1,5.4,2.4,46.9*
O=C(c1ccc2c(=O)n(Cc3ccc(Cl)cc3)c(=S)[nH]c2c1)N1CCCC1,0.1,2.7,-0.7,15.2
Cn1cccc1-c1cc(C(=O)N/N=C/c2ccc(Cl)cc2)[nH]n1,-0.3,0.6,4.0,-7.5
COc1ccc(Cl)cc1S(=O)(=O)N1CCCC1=O,42.9*,-1.7,0.1,3.1
CCCN1C[C@H](C)[C@H](OC)CN(C)C(=O)c2cc(NC(=O)C3CCOCC3)ccc2OC[C@H]1C,0.3,0.3,-6.0,.
O=C(NNC(=O)c1ccccc1C(=O)O)c1ccc(-c2ccccc2)cc1,43.4*,-7.6,-2.9,.
CC(C)NC(=O)N(C)C[C@H]1Oc2cc(C#C[C@@H](C)O)ccc2S(=O)(=O)N([C@@H](C)CO)C[C@@H]1C,0.2,-3.3,-3.9,.
Cc1ncc(CO)c(/C=N/NC(=S)Nc2ccc(Cl)c(Cl)c2)c1O,1.5*,4.0,2.8,-6.3
COc1ccc(Cn2cc3c(-c4ccc(F)cc4)nnc-3c3cc(OC)c(OC)cc32)cc1,0.2,4.2,-0.8,34.3*
CO[C@H](CN(C)C(=O)c1ccccc1F)[C@@H](C)CN([C@@H](C)CO)S(=O)(=O)c1ccc(Cl)cc1,0.3,3.7,6.1,.
O=C(Nc1ccccc1)N1CCCCN2[C@@H](CO)[C@H](c3ccc(C#Cc4ccccc4)cc3)[C@@H]2C1,-0.7,8.3,8.1*,.
CCOc1ccc(/C=C/C(=O)CCC(=O)O)cc1,43.0*,6.4,-2.2,-4.4
C=CCn1c(CNC(=O)c2ccccc2F)nnc1SCc1nc2ccccc2c(=O)[nH]1,43.1*,-2.0,-5.6,-8.3
Cc1ccc(S(=O)(=O)N[C@@H]2CC[C@@H](CCNC(=O)C3CCC3)O[C@H]2CO)cc1,0.0,-1.8,0.2,.
